# mIAP act: increases mouse intestinal alkaline phosphatase activity; AID 2805; activation factor at 10 µM; 330,000 compounds, 0.24% hits; muIAP, CDP-Star luminescence, 30 min; hits give high values; 1 = vehicle-only enzyme signal, 0 = enzyme-free wells;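 active = activation factor of at least 2 at 20 µM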
#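 Assay system: mouse IAP enzyme; Reagent: CDP-Star chemiluminescent phosphatase substrate; Compound: DMSO-dissolved test compounds; Incubation: 30 min, room temperature; Technique: luminescence from enzymatic CDP-Star hydrolysis; Controls: DMSO-only wells and no-enzyme negative control.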
# bIAP activator: increases bovine intestinal alkaline phosphatase activity; purified bovine IAP, CDP-star luminescence, 30 min; hits give high values; fold of DMSO-control signal, blank-subtracted; activation factor at 20 µM; 200,000 compounds, 0.17% hits; AID 1016;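 active = activation factor of 2 or more at 20 µM, a signal rise over negative controls twice the positive control's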
# hIAP activ: increases human intestinal alkaline phosphatase activity. purified human IAP, CDP-Star luminescence, 30 min; hits give high values; 1 = vehicle-only enzyme, 0 = enzyme-free background. activation factor at 10 µM. AID 2524. P09923. 330,000 compounds, 0.16% hits;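 active = activation factor of the enzyme at least 2-fold when tested at 20 µM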
# Target sequence (P09923 whole entry, looked up): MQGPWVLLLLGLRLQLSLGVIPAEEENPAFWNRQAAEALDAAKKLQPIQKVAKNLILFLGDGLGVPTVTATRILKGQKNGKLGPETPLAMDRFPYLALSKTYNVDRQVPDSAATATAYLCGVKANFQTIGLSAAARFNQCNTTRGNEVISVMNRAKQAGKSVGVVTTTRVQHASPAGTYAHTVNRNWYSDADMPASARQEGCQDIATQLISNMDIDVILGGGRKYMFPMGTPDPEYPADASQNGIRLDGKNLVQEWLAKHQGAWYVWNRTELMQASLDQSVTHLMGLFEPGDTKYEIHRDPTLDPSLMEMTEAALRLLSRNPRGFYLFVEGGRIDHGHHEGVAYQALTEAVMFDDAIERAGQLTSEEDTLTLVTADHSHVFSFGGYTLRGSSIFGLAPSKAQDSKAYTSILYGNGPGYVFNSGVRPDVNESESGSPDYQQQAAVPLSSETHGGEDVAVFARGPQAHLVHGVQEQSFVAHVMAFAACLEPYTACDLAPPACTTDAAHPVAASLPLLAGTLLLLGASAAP
# mIAP inh: blocks mouse intestinal alkaline phosphatase | purified mouse IAP, CDP-Star luminescence, 30 min | 330,000 compounds, 0.2% hits | AID 2806 | inhibition, % at 10 µM;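 active = inhibition of at least 40% at 10 µM in the primary screen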;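 also: plate controls were DMSO with enzyme for no effect and no enzyme wells for full effect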
# bIAP inh: blocks bovine intestinal alkaline phosphatase activity | purified bovine IAP, CDP-star luminescence, 30 min | inhibition, % at 20 µM | 190,000 tested, under 10 active;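 active = over 50% inhibition of intestinal alkaline phosphatase at 20 µM in the single-dose screen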
#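 Assay system: bovine IAP enzyme; medium: DEA buffer 100 mM, pH 9.8, with MgCl2 1.0 mM, ZnCl2 0.02 mM; doses: 20 µM single dose; incubation: enzyme reaction for 30 min at room temperature; detection: CDP-star luminescence signal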
# hIAP inh: blocks human intestinal alkaline phosphatase | purified IAP, CDP-Star luminescence, 30 min | P09923 | 330,000 compounds, 0.12% hits | AID 2544 | inhibition, % at 10 µM;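 active = inhibition reaching a set limit with compound at 10 µM in the primary screen, cut at about 35% in these data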;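 also: plate controls were DMSO wells with enzyme for no effect and no-enzyme buffer wells for full effect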
# hIAP act conf: human IAP activation confirmation | shares compounds with hIAP activ | purified IAP, CDP-Star luminescence, 30 min; hits give low values | activation (%Activity, negative = activation), % at 8.3 µM | 880 compounds, 10% hits | AID 434926;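 active = at least twofold enzyme activation in any of six single-dose repeats, which the averaged readout prints as negative percent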
# An asterisk follows results filed as active; x = no result given; + = active, no number. The list is not random: actives were taken first. Their share in the collection is about 0.72%.
SMILES,mIAP act,bIAP activator,hIAP activ,mIAP inh,bIAP inh,hIAP inh,hIAP act conf
COc1ccc(-c2nnc(SCC(=O)N3CCOCC3)n2C)cc1OC,1,0.9,2.3*,0,10,-127,5
Cc1cccc(CNC(=O)C2CCCN(c3nn4c(=O)cc(C)nc4s3)C2)c1 (configuration not stated),1.1,x,1.1,-5,x,-6,x
COc1ccc(C(=O)NC(=S)NNC(=O)c2ccc(NC(C)=O)cc2)cc1Br,0.83,1.4,2.1*,17,-39,-110,2
CC(N=Cc1cc([N+](=O)[O-])ccc1O)c1ccccc1 (configuration not stated),1,0.9,1.1,-2,8,-10,x
Cc1ccc(C)c(OCCSc2nnc(C)c(=O)[nH]2)c1,1,0.9,1.1,-4,11,-5,x
COc1cccc(NC(=O)NCC2CCN(Cc3ccc(F)cc3)CC2)c1,2,x,1.4,-96,x,-36,x
CCCCN(C(=O)Cc1cccc(F)c1)c1c(N)n(CCC)c(=O)[nH]c1=O,1,1,1,0,-4,0,x
CCCCCC(=O)Nc1ccc(Cl)cn1,1.2,1,0.3,-21,-2,70*,-33
O=C(CCCCC(=O)NNC(=O)COc1ccccc1)NNC(=O)COc1ccccc1,0.84,x,2.5*,16,x,-151,-88*
CC(=O)Nc1ccc(NC(=O)C2CC(=O)N(C(C)C)C2)cc1 (configuration not stated),0.9,x,0.63,10,x,37*,20
CCNS(=O)(=O)c1ccc(CCC(=O)N2CCCC2)cc1,1,x,0.58,-3,x,42*,4
O=c1c(O[C@@H]2O[C@H](CO)[C@H](O)[C@H](O)[C@H]2O)c(-c2ccc(O)c(O)c2)oc2cc(O)cc(O)c12,x,1.1,x,x,-7,x,x
FC(F)(F)c1cccc(NC(=S)NCc2ccc(Cl)cc2)c1,2.7*,0.9,1.1,-170,10,-6,x
COc1ccc(C(C)NC(=S)NCc2ccc(F)cc2)cc1 (configuration not stated),1.3,x,0.95,-33,x,5,x
Cc1nc2c3ccccc3nc(NNC(=O)CCC(=O)NCCN3CCN(c4ccccc4)CC3)n2n1,0.9,x,2.3*,10,x,-130,-97*
CCCCNC(=O)CCC(=O)NNc1nc2ccccc2c2nc(C)nn12,0.78,0.8,2.5*,22,22,-154,8
NC1=NN=C(N2N=C(c3ccc(Br)cc3)CC2(O)C(F)(F)F)n2ncnc2C1 (configuration not stated),0.95,1.1,2.6*,5,-8,-162,4
CCCOc1ccc(C(=O)NNC(=S)NC(=O)c2ccccc2[N+](=O)[O-])cc1,0.84,x,2.1*,16,x,-114,-23
O=C(COc1cccc2c1CCNC2=O)Nc1ccc(F)cc1,1,x,1.1,-1,x,-8,x
Cc1ccc(NC(=S)NCCSc2ccc(Cl)cc2)cc1,2.3*,1.1,2.3*,-127,-8,-133,-9
COc1ccc(N(C(=O)C2CSC(=O)C2)C(C(=O)NC(C)(C)C)c2ccncc2)cc1 (configuration not stated),1,0.9,1.1,-2,13,-15,x
Fc1ccc(CNC(=S)NCc2ccc(F)cc2)cc1,1.5,x,1,-48,x,-3,x
C=CCc1c(Cl)nc(C)nc1NCc1ccccc1,1,x,1.3,-4,x,-32,x
O=C1Nc2ccccc2/C1=N\N=C\c1ccc(O)c(O)c1,0.64,x,0.65,36,x,35*,62
CC(=O)Nc1cccc(-c2csc(Nc3ccccn3)n2)c1,1,1,2.2*,-4,3,-118,-94*
SMILES,mIAP act,bIAP activator,hIAP activ,mIAP inh,bIAP inh,hIAP inh,hIAP act conf
S=c1[nH]nc(-c2ccccc2Cl)n1Cc1ccccc1,0.94,0.9,1.1,6,8,-7,x
N#C/C(=C/c1ccc(O)c(O)c1)c1nc2ccccc2[nH]1,0.64,x,0.42,36,x,58*,4
O=C(N/N=C/c1ccc(F)cc1)c1cc(-c2ccccn2)nc2ccccc12,0.87,x,0.96,13,x,4,x
CC1=NN(Cc2ccccc2)C(=O)/C1=C\c1ccc(N(C)C)cc1,0.77,0.6,0.63,23,39,37*,66
COc1ccc(CNc2ncnc3c2[nH]c2cc(OC)c(OC)cc23)cc1,1.8,x,1.1,-85,x,-6,x
NC1=NN=C(N2N=C(c3ccco3)CC2(O)C(F)(F)F)n2ncnc2C1 (configuration not stated),0.65,1.6,2.5*,35,-61,-153,-1
NC(=O)c1nc(-c2cccs2)nc2c1[nH]c(=O)n2-c1ccc(F)cc1,1.2,1.2,2.3*,-24,-24,-133,-23
O=C(C[C@@H]1C/C=C\CCC(=O)O[C@H](c2ccccc2)CNC1=O)N[C@H](CO)Cc1ccccc1,1.3,x,1,-31,x,-2,x
COc1cc(NC(=O)COc2ccc(-n3ccnc3)cc2)cc(OC)c1,1.1,1.2,1.3,-10,-25,-28,x
Cc1c(C(C)NC(=O)Nc2ccc(F)cc2F)cnn1C (configuration not stated),1.1,1.1,2.1*,-5,-13,-110,-47
CCOC(=O)C(=O)N/N=C(/c1ccccc1)c1ccc(OC)cc1,1,x,0.63,-3,x,37*,-47
CCc1ccccc1NC(=S)N(CCN(C)C)C(C)c1cccnc1 (configuration not stated),0.86,1,0.94,14,-4,6,x
COc1cccc(-c2cccc(NC(=O)C3CCN(Cc4cnn(C)c4)CC3)c2)c1,1.2,x,1,-21,x,-4,x
O=C(NCc1ccc2c(c1)OCO2)c1cc(-c2ccccc2)c(N2CCOCC2)s1,1.8,x,1.2,-81,x,-18,x
COc1ccc(N=Cc2sc3ccccc3c2Cl)cc1,0.99,1,0.62,1,4,38*,-34
O=C(c1cccs1)N1CCc2ccccc21,1.1,0.9,2.2*,-6,7,-119,4
COc1ccccc1/C(C)=N/Oc1cc(N)cc([N+](=O)[O-])c1,0.91,x,0.9,9,x,10,x
Cc1ccccc1S(=O)(=O)NNC(=O)C(=O)NNc1ccccn1,0.91,1.5,3.1*,9,-49,-210,1
CCOc1ccc(C2Nc3ccc4ccccc4c3-c3c2c(=O)oc2ccccc32)cc1 (configuration not stated),0.98,1.7,0.99,2,-70,1,x
CCOC(=O)c1c(C)[nH]c(C)c1S(=O)(=O)N(C)CC(=O)NCc1cccc(Br)c1,1.1,x,1.2,-8,x,-18,x
O=C(NCCS(=O)(=O)N1CCN(c2cccc(Cl)c2)CC1)c1cc(=O)c2ccccc2o1,0.91,x,0.61,9,x,39*,-5
Cc1ccc(C)c(NC(=O)c2cc(-c3cc(C)c(C)cc3O)n[nH]2)c1,1.3,x,1.9,-30,x,-92,x

# Assay outcomes deposited in PubChem by Sanford-Burnham Center for Chemical Genomics.
